In ChEMBL document CHEMBL4043279 (Bioorg Med Chem Lett, 2017):
Active and inactive are the calls of the source. No cut-off for these calls is given here.

Experiments:
THP-1 = test: Antiproliferative activity against human THP1 cells treated for 24 hrs measured after 72 hrs by MTT assay; format: functional, cell-based
PC-3 = test: Antiproliferative activity against human PC3 cells treated for 24 hrs measured after 72 hrs by MTT assay; format: functional, cell-based
PBMC = test: Antiproliferative activity against human PBMC treated for 24 hrs measured after 72 hrs by MTT assay; format: cell-based
HepG2 = test: Antiproliferative activity against human HepG2 cells treated for 24 hrs measured after 72 hrs by MTT assay; format: functional, cell-based
HL-60 [1] = test: Antiproliferative activity against human HL60 cells treated for 24 hrs measured after 72 hrs by MTT assay; format: functional, cell-based
HL-60 [2] = test: Induction of apoptosis in human HL60 cells assessed as live cells at 0.5 uM after 48 hrs by Annexin V-FITC/propidium iodide staining based flow cytometry (reference value: 95.75%); format: functional
Procedure, shortened: (§1)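 HL-60 cells were treated for 48 h with vehicle alone or with 0.25, 0.5 or 1.0 μM. Cells were then stained with FITC-Annexin V and PI and analysed by two-parameter flow cytometry. Quadrants were scored as viable (LL), early apoptotic (LR), late apoptotic/necrotic (UR) and necrotic (UL). Total apoptosis was taken as early plus late.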

HL-60 [3] = test: Induction of apoptosis in human HL60 cells assessed as late apoptotic cells at 0.25 uM after 48 hrs by Annexin V-FITC/propidium iodide staining based flow cytometry (reference value: 1.56%); format: functional; procedure, shortened: as §1
HL-60 [4] = test: Induction of mitochondrial membrane potential loss in human HL60 cells assessed as cells with intact mitochondrial membrane at 0.25 uM after 48 hrs by JC-1 staining based flow cytometry (reference value: 92.17%); format: functional
HL-60 [5] = test: Cell cycle arrest in human HL60 cells assessed as accumulation at S-phase at 1 uM after 48 hrs by propidium iodide staining based flow cytometry (reference value: 25.19%); format: functional
HL-60 [6] = test: Induction of apoptosis in human HL60 cells assessed as nuclear fragmentation at 0.25 to 1 uM after 48 hrs by […]; format: functional, cell-based
HL-60 [7] = test: Induction of apoptosis in human HL60 cells assessed as necrotic cells at 1 uM after 48 hrs by Annexin V-FITC/propidium iodide staining based flow cytometry (reference value: 0.03%); format: functional; procedure, shortened: as §1
HL-60 [8] = test: Induction of mitochondrial membrane potential loss in human HL60 cells assessed as cells with collapsed mitochondrial membrane potential at 0.25 uM after 48 hrs by JC-1 staining based flow cytometry (reference value: 7.81%); format: functional
HL-60 [9] = test: Cell cycle arrest in human HL60 cells assessed as accumulation at G1-phase at 0.25 uM after 48 hrs by propidium iodide staining based flow cytometry (reference value: 63.21%); format: functional
HL-60 [10] = test: Induction of mitochondrial membrane potential loss in human HL60 cells assessed as cells with intact mitochondrial membrane at 0.5 uM after 48 hrs by JC-1 staining based flow cytometry (reference value: 92.17%); format: functional
HL-60 [11] = test: Cell cycle arrest in human HL60 cells assessed as accumulation at S-phase at 0.5 uM after 48 hrs by propidium iodide staining based flow cytometry (reference value: 25.19%); format: functional
HL-60 [12] = test: Induction of mitochondrial membrane potential loss in human HL60 cells assessed as cells with intact mitochondrial membrane at 1 uM after 48 hrs by JC-1 staining based flow cytometry (reference value: 92.17%); format: functional
HL-60 [13] = test: Induction of apoptosis in human HL60 cells assessed as necrotic cells at 0.5 uM after 48 hrs by Annexin V-FITC/propidium iodide staining based flow cytometry (reference value: 0.03%); format: functional; procedure, shortened: as §1
HL-60 [14] = test: Induction of apoptosis in human HL60 cells assessed as early apoptotic cells at 0.5 uM after 48 hrs by Annexin V-FITC/propidium iodide staining based flow cytometry (reference value: 2.66%); format: functional; procedure, shortened: as §1
HL-60 [15] = test: Induction of mitochondrial membrane potential loss in human HL60 cells assessed as cells with collapsed mitochondrial membrane potential at 1 uM after 48 hrs by JC-1 staining based flow cytometry (reference value: 7.81%); format: functional
HL-60 [16] = test: Induction of apoptosis in human HL60 cells assessed as late apoptotic cells at 0.5 uM after 48 hrs by Annexin V-FITC/propidium iodide staining based flow cytometry (reference value: 1.56%); format: functional; procedure, shortened: as §1
HL-60 [17] = test: Cell cycle arrest in human HL60 cells assessed as accumulation at S-phase at 0.25 uM after 48 hrs by propidium iodide staining based flow cytometry (reference value: 25.19%); format: functional
HL-60 [18] = test: Induction of mitochondrial membrane potential loss in human HL60 cells assessed as cells with collapsed mitochondrial membrane potential after 48 hrs by JC-1 staining based flow cytometry; format: functional, cell-based
HL-60 [19] = test: Induction of apoptosis in human HL60 cells assessed as live cells at 1 uM after 48 hrs by Annexin V-FITC/propidium iodide staining based flow cytometry (reference value: 95.75%); format: functional; procedure, shortened: as §1
HL-60 [20] = test: Cell cycle arrest in human HL60 cells assessed as accumulation at G2-phase at 0.5 uM after 48 hrs by propidium iodide staining based flow cytometry (reference value: 11.61%); format: functional
HL-60 [21] = test: Induction of mitochondrial membrane potential loss in human HL60 cells assessed as cells with collapsed mitochondrial membrane potential at 0.5 uM after 48 hrs by JC-1 staining based flow cytometry (reference value: 7.81%); format: functional
HL-60 [22] = test: Cell cycle arrest in human HL60 cells assessed as accumulation at G1-phase at 0.5 uM after 48 hrs by propidium iodide staining based flow cytometry (reference value: 63.21%); format: functional
HL-60 [23] = test: Cell cycle arrest in human HL60 cells assessed as accumulation at G1-phase at 1 uM after 48 hrs by propidium iodide staining based flow cytometry (reference value: 63.21%); format: functional
HL-60 [24] = test: Induction of apoptosis in human HL60 cells assessed as necrotic cells at 0.25 uM after 48 hrs by Annexin V-FITC/propidium iodide staining based flow cytometry (reference value: 0.03%); format: functional; procedure, shortened: as §1
HL-60 [25] = test: Induction of apoptosis in human HL60 cells assessed as early apoptotic cells at 0.25 uM after 48 hrs by Annexin V-FITC/propidium iodide staining based flow cytometry (reference value: 2.66%); format: functional; procedure, shortened: as §1
HL-60 [26] = test: Induction of apoptosis in human HL60 cells assessed as late apoptotic cells at 1 uM after 48 hrs by Annexin V-FITC/propidium iodide staining based flow cytometry (reference value: 1.56%); format: functional; procedure, shortened: as §1
HL-60 [27] = test: Induction of apoptosis in human HL60 cells assessed as live cells at 0.25 uM after 48 hrs by Annexin V-FITC/propidium iodide staining based flow cytometry (reference value: 95.75%); format: functional; procedure, shortened: as §1
HL-60 [28] = test: Induction of apoptosis in human HL60 cells assessed as early apoptotic cells at 1 uM after 48 hrs by Annexin V-FITC/propidium iodide staining based flow cytometry (reference value: 2.66%); format: functional; procedure, shortened: as §1
HL-60 [29] = test: Cell cycle arrest in human HL60 cells assessed as accumulation at G2-phase at 0.25 uM after 48 hrs by propidium iodide staining based flow cytometry (reference value: 11.61%); format: functional
HL-60 [30] = test: Cell cycle arrest in human HL60 cells assessed as accumulation at G2-phase at 1 uM after 48 hrs by propidium iodide staining based flow cytometry (reference value: 11.61%); format: functional
HL-60 [31] = test: Induction of apoptosis in human HL60 cells after 48 hrs by Annexin V-FITC/propidium iodide staining based flow cytometry; format: functional, cell-based; procedure, shortened: as §1
HL-60 [32] = test: Induction of apoptosis in human HL60 cells assessed as chromatin condensation at 0.25 to 1 uM after 48 hrs […]; format: functional, cell-based

SMILES: CN1c2ccccc2C(=O)N2CCc3c([nH]c4ccccc34)C21 (centres undefined)
- IC50 (THP-1): 3.37 µM
- IC50 (PC-3): 14 µM
- IC50 (PBMC): 22.9 µM
- IC50 (HepG2): 9.32 µM
- IC50 (HL-60 [1]): 1.39 µM

SMILES: CN1c2ccccc2C(=O)N2CCc3c(n(CCCOCCCO)c4ccccc34)C21 (centres undefined)
- IC50 (THP-1): 8.42 µM
- IC50 (PC-3): 19.9 µM
- IC50 (PBMC): > 200 µM
- IC50 (HepG2): > 100 µM
- IC50 (HL-60 [1]): 5.31 µM

SMILES: COC(=O)[C@H](Cc1ccc(N(CCCl)CCCl)cc1)NC(=O)CCC(=O)OCCCOCCCn1c2c(c3ccccc31)CCN1C(=O)c3ccccc3N(C)C21 (some centres undefined)
- Activity (HL-60 [2]): 53.71%
- Activity (HL-60 [3]): 5.69%
- Activity (HL-60 [4]): 85.67%
- IC50 (THP-1): 4.05 µM
- Activity (HL-60 [5]): 28.18%
- Activity (HL-60 [6]): Active
- Activity (HL-60 [7]): 0.79%
- Activity (HL-60 [8]): 14.13%
- Activity (HL-60 [9]): 62.39%
- Activity (HL-60 [10]): 71.49%
- Activity (HL-60 [11]): 26.28%
- Activity (HL-60 [12]): 37.22%
- Activity (HL-60 [13]): 0.72%
- Activity (HL-60 [14]): 40.31%
- Activity (HL-60 [15]): 62.78%
- Activity (HL-60 [16]): 5.27%
- Activity (HL-60 [17]): 24.42%
- Activity (HL-60 [18]): Dose-dependent effect
- Activity (HL-60 [19]): 34.97%
- Activity (HL-60 [20]): 15.19%
- IC50 (PC-3): > 100 µM
- Activity (HL-60 [21]): 28.51%
- Activity (HL-60 [22]): 58.52%
- Activity (HL-60 [23]): 45.83%
- IC50 (PBMC): > 200 µM
- Activity (HL-60 [24]): 0.58%
- IC50 (HepG2): 17 µM
- Activity (HL-60 [25]): 10.41%
- IC50 (HL-60 [1]): 0.5 µM
- Activity (HL-60 [26]): 6.7%
- Activity (HL-60 [27]): 83.31%
- Activity (HL-60 [28]): 57.54%
- Activity (HL-60 [29]): 13.19%
- Activity (HL-60 [30]): 25.99%
- Activity (HL-60 [31]): Dose-dependent effect
- Activity (HL-60 [32]): Active

SMILES: CN1c2ccccc2C(=O)N2CCc3c(n(CCCOC(=O)CCCc4ccc(N(CCCl)CCCl)cc4)c4ccccc34)C21 (centres undefined)
- IC50 (THP-1): 5.68 µM
- IC50 (PC-3): > 100 µM
- IC50 (PBMC): > 200 µM
- IC50 (HepG2): > 100 µM
- IC50 (HL-60 [1]): 4.3 µM

SMILES: CN1c2ccccc2C(=O)N2CCc3c(n(CCCCCCO)c4ccccc34)C21 (centres undefined)
- IC50 (THP-1): 6.97 µM
- IC50 (PC-3): 21.5 µM
- IC50 (PBMC): > 200 µM
- IC50 (HepG2): > 100 µM
- IC50 (HL-60 [1]): 8.53 µM

SMILES: O=C(O)CCCc1ccc(N(CCCl)CCCl)cc1 [CHLORAMBUCIL]
- IC50 (THP-1): 5.3 µM
- IC50 (PC-3): 42.1 µM
- IC50 (PBMC): > 200 µM
- IC50 (HepG2): > 100 µM
- IC50 (HL-60 [1]): 12.9 µM

SMILES: COC(=O)[C@H](Cc1ccc(N(CCCl)CCCl)cc1)NC(=O)CCC(=O)OCCCn1c2c(c3ccccc31)CCN1C(=O)c3ccccc3N(C)C21 (some centres undefined)
- IC50 (THP-1): 2.37 µM
- IC50 (PC-3): > 100 µM
- IC50 (PBMC): > 200 µM
- IC50 (HepG2): > 100 µM
- IC50 (HL-60 [1]): 1.12 µM

SMILES: CN1c2ccccc2C(=O)N2CCc3c(n(CCCOCCCOC(=O)CCCc4ccc(N(CCCl)CCCl)cc4)c4ccccc34)C21 (centres undefined)
- IC50 (THP-1): 5.31 µM
- IC50 (PC-3): 27.6 µM
- IC50 (PBMC): > 200 µM
- IC50 (HepG2): > 100 µM
- IC50 (HL-60 [1]): 1.29 µM

SMILES: O=c1[nH]cc(F)c(=O)[nH]1 [FLUOROURACIL]
- IC50 (THP-1): 4.87 µM
- IC50 (PC-3): 23.9 µM
- IC50 (HL-60 [1]): 3.69 µM

SMILES: CN1c2ccccc2C(=O)N2CCc3c(n(CCCCCCOC(=O)c4ccc(N(CCCl)CCCl)cc4)c4ccccc34)C21 (centres undefined)
- IC50 (THP-1): 3.92 µM
- IC50 (PC-3): > 100 µM
- IC50 (PBMC): > 200 µM
- IC50 (HepG2): > 100 µM
- IC50 (HL-60 [1]): 23.5 µM
